Experimental data taken from ChEMBL document CHEMBL4364265, “Oridonin derivatives as potential anticancer drug candidates triggering apoptosis through mitochondrial pathway in the liver cancer cells” (Eur J Med Chem, 2019).
The source made the active and inactive calls. The rule behind the calls is not given here.

Key:
PLC-PRF-5 [1] = assay: Induction of apoptosis in human PLC/PRF/5 cells assessed as shrunken chromatin at 0.25 to 1 uM incubated for 24 hrs by Hoechst 33258 dye based fluorescence microscopic method; assay type: functional, cell-based
Procedure, shortened: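 About 2 × 10^4 cells per well were plated overnight and treated 24 h with 0, 0.25, 0.5 or 1 µM compound. Cells were fixed in 4% paraformaldehyde for 30 min at room temperature, stained with 20 µg/mL Hoechst 33258 for 20 min at 37 °C, and imaged by fluorescence microscopy.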

L02 = assay: Cytotoxicity against human LO2 cells incubated for 72 hrs by CCK8 cells; assay type: cell-based; details: L02, 72 h
Procedure, shortened: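 CCK-8 proliferation assay. 10,000 cells per well were preincubated 24 h at 37 °C with 5% CO2, then given compound dissolved in DMSO and incubated 72 h. CCK-8 was added for 4 h and absorbance read at 450 nm. IC50 was taken from dose-response curves as mean ± SEM of at least three independent experiments, with paclitaxel as positive control. HepG2 and L-O2 were grown in DMEM/10% FBS; A549 and RPMI-8226 in RPMI 1640/10% FBS.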

HepG2 [2] = assay: Induction of apoptosis in human HepG2 cells assessed as necrotic cells at 0.25 uM incubated for 24 hrs by annexin V staining based cell counting method (reference value: 3.40%); assay type: functional
HepG2 [3] = assay: Induction of apoptosis in human HepG2 cells assessed as early apoptotic cells at 1 uM incubated for 24 hrs by annexin V staining based cell counting method (reference value: 3.60%); assay type: functional
PLC-PRF-5 [4] = assay: Induction of apoptosis in human PLC/PRF/5 cells assessed as upregulation of cleaved caspase 3 protein expression level incubated for 24 hrs by Western blot analysis; assay type: functional, cell-based
Procedure, shortened: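 After 24 h exposure (0, 0.25, 0.5, 1.0 and 1.25 µM), adherent plus floating cells collected, lysed in RIPA on ice 30 min, protein quantified by BCA; equal protein run on 7.5–12.5% SDS gels, transferred to PVDF, blocked 30 min in 5% milk/PBST, primary antibody overnight at 4 °C, ECL detection.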

PLC-PRF-5 [5] = assay: Induction of cell cycle arrest in human PLC/PRF/5 cells assessed as accumulation at S phase at 0.25 uM incubated for 24 hrs by PI staining based flow cytometric analysis (reference value: 42.03%); assay type: functional
[6] = Toxicity in nude mouse xenografted with human PLC/PRF/5 cells assessed as change in body weight at 10 mg/kg, iv administrated once every 3 days for 4 weeks; assay type: organism-based; details: in vivo
Procedure, shortened: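 Nude mice were inoculated subcutaneously in the right forelimb with 2 × 10⁷ PLC/PRF/5 cells in 0.2 mL saline. At about 120 mm³, mice were randomized into 3 groups of 6. Dosing was i.v. once every three days for 4 weeks, with vehicle 10% N-methylpyrrolidone/12% Tween-80/78% saline. Body weight was recorded daily.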

HepG2 [7] = assay: Induction of cell cycle arrest in human HepG2 cells assessed as accumulation at G1 phase at 0.25 uM incubated for 24 hrs by PI staining based flow cytometric analysis (reference value: 37.06%); assay type: functional
PLC-PRF-5 [8] = assay: Induction of apoptosis in human PLC/PRF/5 cells assessed as late apoptotic cells at 0.25 uM incubated for 24 hrs by annexin V staining based cell counting method (reference value: 4.81%); assay type: functional
PLC-PRF-5 [9] = assay: Induction of apoptosis in human PLC/PRF/5 cells assessed as late apoptotic cells at 1 uM incubated for 24 hrs by annexin V staining based cell counting method (reference value: 4.81%); assay type: functional
HepG2 [10] = assay: Induction of apoptosis in human HepG2 cells assessed as upregulation of Bax protein expression level incubated for 24 hrs by Western blot analysis; assay type: functional, cell-based
Procedure, shortened: (§1)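 Cells were treated 24 h in DMEM with 0, 0.25, 0.5, 1.0 or 1.25 µM compound. Adherent and floating cells were lysed in RIPA on ice and protein measured by BCA. Equal protein was run on 7.5–12.5% SDS-PAGE and transferred to PVDF. Membranes were blocked in 5% milk/PBST, incubated with primary antibody overnight at 4 °C, and detected by ECL.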

HepG2 [11] = assay: Induction of cell cycle arrest in human HepG2 cells assessed as accumulation at S phase at 0.5 uM incubated for 24 hrs by PI staining based flow cytometric analysis (reference value: 35.46%); assay type: functional
HepG2 [12] = assay: Induction of mitochondrial membrane potential loss in human HepG2 cell incubated for 24 hrs by JC1 staining based fluorescence microscopic method; assay type: functional
Procedure, shortened: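 Cells seeded in 12-well plates, cultured 12 h, treated 24 h (0, 0.25, 0.5, 1 µM). After a PBS wash, stained with JC-1 in medium for 20 min at 37 °C and washed three times. Red aggregate and green monomer fluorescence were imaged by fluorescence microscopy; the red/green ratio was taken; three independent experiments.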

[13] = Half life in human plasma measured for 5 to 120 mins by LC-MS/MS analysis; assay type: ADME, cell-free
Procedure, shortened: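 Compound at an initial 5000 ng/mL was incubated in human plasma at 37 °C. 100 µL aliquots were taken at 0–120 min and extracted with methanol plus tyrosine internal standard, then centrifuged and filtered. Extracts were analysed by LC-MS/MS on a triple-quadrupole instrument with ESI.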

HepG2 [14] = assay: Induction of apoptosis in human HepG2 cells assessed as increase in cytochrome c protein expression level at 0.25 to 1.25 uM incubated for 24 hrs by Western blot analysis; assay type: functional, cell-based; procedure, shortened: as §1
PLC-PRF-5 [15] = assay: Induction of apoptosis in human PLC/PRF/5 cells assessed as necrotic cells at 1 uM incubated for 24 hrs by annexin V staining based cell counting method (reference value: 0.59%); assay type: functional
HepG2 [16] = assay: Induction of ROS generation in human HepG2 cells by DCFH-DA staining-based flow cytometric analysis; assay type: functional, cell-based
Procedure, shortened: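 Cells were treated with 0, 0.25, 0.5 or 1 µM compound, stained with 10 µM DCFH-DA for 20 min at 37 °C, washed three times, resuspended in PBS and read by flow cytometry. Data are mean ± SD of three independent experiments.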

PLC-PRF-5 [17] = assay: Induction of apoptosis in human PLC/PRF/5 cells assessed as early apoptotic cells at 0.5 uM incubated for 24 hrs by annexin V staining based cell counting method (reference value: 5.65%); assay type: functional
HepG2 [18] = assay: Induction of apoptosis in human HepG2 cells assessed as live cells at 0.25 uM incubated for 24 hrs by annexin V staining based cell counting method (reference value: 87.35%); assay type: functional
PLC-PRF-5 [19] = assay: Induction of cell cycle arrest in human PLC/PRF/5 cells assessed as accumulation at G1 phase at 0.5 uM incubated for 24 hrs by PI staining based flow cytometric analysis (reference value: 34.78%); assay type: functional
HepG2 [20] = assay: Induction of apoptosis in human HepG2 cells assessed as late apoptotic cells at 0.5 uM incubated for 24 hrs by annexin V staining based cell counting method (reference value: 5.65%); assay type: functional
[21] = Selectivity index, ratio of IC50 for human LO2 cells to IC50 for human PLC/PRF/5 cells
Procedure, shortened: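 L-O2 and PLC/PRF/5 cells were grown in DMEM with 10% FBS at 37 °C and 5% CO₂. For CCK-8 proliferation, 10,000 cells per well were pre-incubated 24 h, then exposed to compound in DMSO for 72 h. CCK-8 was added for 4 h and A450 read. IC50 came from dose–response curves; SI is IC50(L-O2)/IC50(PLC/PRF/5).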

C=C1C(=O)[C@]23[C@H](OC(=O)/C=C/c4ccc(OC)cc4)[C@H]1CC[C@H]2[C@@]12CO[C@]3(O)[C@@H](O)[C@@H]1C(C)(C)CC[C@@H]2O
Activity (PLC-PRF-5 [1]): Active | IC50 (L02): 1470 nM | Activity (HepG2 [2]): 7.05% | Activity (HepG2 [3]): 21.8% | Activity (PLC-PRF-5 [4]): Dose-dependent effect | Activity (PLC-PRF-5 [5]): 46.59% | Activity [6]: Non-Toxic | Activity (HepG2 [7]): 38.04% | Activity (PLC-PRF-5 [8]): 9.14% | Activity (PLC-PRF-5 [9]): 36.66% | Activity (HepG2 [10]): Dose-dependent effect | Activity (HepG2 [11]): 34.53% | Activity (HepG2 [12]): Dose-dependent effect | half-life [13]: 2 h | Activity (HepG2 [14]): Active | Activity (PLC-PRF-5 [15]): 0.45% | Activity (HepG2 [16]): Dose-dependent effect | Activity (PLC-PRF-5 [17]): 16.04% | Activity (HepG2 [18]): 81.95% | Activity (PLC-PRF-5 [19]): 43.49% | Activity (HepG2 [20]): 7.55% | Ratio IC50 [21]: 1.8
